Data: ChEMBL document CHEMBL1158680, “Chemical constituents and biological activities of the fruit of Zanthoxylum integrifoliolum” (1999)

Key:
[1] = tested on: Aorta; assay: Vasorelaxation activity in rat aorta assessed as inhibition of norepinephrine-induced tonic contraction at 1 ug/ml preincubated for 15 mins relative to control; assay type: functional; design: scale not given: the % may be the effect or the level left
In short: (§1)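 Rat aorta was preincubated with test sample or 0.1% DMSO vehicle at 37 °C for 15 min. Contraction was then evoked with high K+ (80 mM) or norepinephrine (3 μM). Response is expressed as percent of control contraction, mean ± SEM, n = 3.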

[2] = tested on: Aorta; assay: Vasorelaxation activity in rat aorta assessed as inhibition of norepinephrine-induced phasic contraction at 1 ug/ml preincubated for 15 mins relative to control; assay type: functional; design: scale not given: the % may be the effect or the level left; in short: as §1

Work on `COc1cc2nc(N3CCN(C(=O)c4ccco4)CC3)nc(N)c2cc1OC` [PRAZOSIN] yielded an Activity [1] of 0% and an Activity [2] of 0%.
